This is a sample that favours compounds with a hit; in the whole collection about 3.5% have one here.
RGS4 act = RGS4 potentiation or activation; HEK293 M3R/inducible RGS4, carbachol calcium flux Fluo4; hits give low values; B-score at 10 µM; 310,000 compounds, 0.92% hits;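 active means B-score of the integrated calcium signal more than 4 SD below the library mean, with starting fluorescence not abnormally high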;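 further: negative B-score means reduced calcium response which marks RGS4 activation or potentiation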
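Test system: HEK293 cells with stable M3R and inducible RGS4; also added: carbachol at ECmax as muscarinic agonist stimulus; schedule: dye loading 30 min 37 °C, buffer rest 30 min RT; technique: kinetic calcium fluorescence imaging with Fluo4-AM dye, 2 µM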
RGS4 inh = human RGS4 inhibition | P49798 | B-score at 10 µM | HEK293 M3R/RGS4 inducible, Fluo-4 calcium flux; hits give high values; triggered by carbachol at its EC20 | 310,000 compounds, 0.45% hits | AID 463165;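 active means B-score, a plate-corrected calcium signal, over three deviations above library mean, with baseline fluorescence within five deviations of library mean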;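 further: RGS4 expression induced by doxycycline in cells with stable M3 receptor; B-score is computed from the integrated fluorescence ratio over baseline after carbachol; higher B-score means a larger calcium signal and so more RGS4 inhibition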
Target sequence (P49798 whole entry, looked up): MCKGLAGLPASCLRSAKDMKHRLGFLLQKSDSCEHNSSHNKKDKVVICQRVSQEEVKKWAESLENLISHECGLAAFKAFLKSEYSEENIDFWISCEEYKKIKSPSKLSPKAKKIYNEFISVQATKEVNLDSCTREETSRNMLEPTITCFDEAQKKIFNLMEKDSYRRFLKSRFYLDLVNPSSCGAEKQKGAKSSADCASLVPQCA
MrgX1 agonist = agonists of human MrgX1 receptor; 310,000 compounds, 0.44% hits; B-score at 10 µM; Q96LB2; MrgX1-HEK293 cells, Fluo-4 calcium fluorescence, agonist mode; hits give high values;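 active means calcium response B-score plate-corrected fluorescence ratio at least 3 library SD, with starting fluorescence B-score inside 5 SD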
Target sequence (Q96LB2 whole entry, looked up): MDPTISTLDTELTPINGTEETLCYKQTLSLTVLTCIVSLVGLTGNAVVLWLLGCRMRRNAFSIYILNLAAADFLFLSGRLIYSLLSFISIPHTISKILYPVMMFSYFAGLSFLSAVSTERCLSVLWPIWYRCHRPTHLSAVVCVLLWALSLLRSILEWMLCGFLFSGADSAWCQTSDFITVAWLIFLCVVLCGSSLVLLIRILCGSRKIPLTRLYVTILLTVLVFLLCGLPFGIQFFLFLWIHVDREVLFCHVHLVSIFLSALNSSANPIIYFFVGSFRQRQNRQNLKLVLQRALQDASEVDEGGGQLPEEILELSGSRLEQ
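System – MrgX1-expressing HEK293 cells · Incubation – cells plated overnight, dye loaded 0.5 h 37 °C, 0.5 h room temperature · Technique – kinetic Fluo-4 NW fluorescence of intracellular calcium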
MrgX1 PAM = allosterically activates human MrgX1 receptor signaling; Q96LB2; MrgX1-HEK293, Fluo-4 calcium flux, FDSS; hits give high values; B-score at 10 µM; 310,000 compounds, 0.63% hits; AID 588675;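 active means plate-corrected calcium response at least 3 library SD above typical, normal starting fluorescence, not activating the receptor alone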;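 further: compound read alongside a low EC10 to EC30 dose of BAM8-22 agonist; peak minus trough fluorescence over baseline measured at the second addition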
MrgX1 antag = human MrgX1 receptor antagonism, primary screen | AID 588676 | Q96LB2 | B-score at 10 µM | MRGX1-HEK293 calcium flux, Fluo-4, BAM8-22 antagonism; hits give low values | 310,000 compounds, 1.3% hits;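 active means calcium-response B-score plate-corrected more than 3 library SD below zero, starting fluorescence within 5 deviations, no agonist response on first addition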;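 further: peak minus trough fluorescence over baseline after final BAM8-22 challenge near maximal dose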
* hit, by the source's call; i = inactive; / = not tested or not shown.

SMILES	RGS4 act	RGS4 inh	MrgX1 agonist	MrgX1 PAM	MrgX1 antag
CCOC(=O)c1ccc(NC(=O)N2CCN(c3ccccn3)CC2)cc1	-7.14*	i	i	i	i
CC1CCc2c(sc(NC(=O)CCC(=O)O)c2C(=O)NC2CC2)C1 (centres undefined)	i	i	i	i	i
O=C(Nc1cccc(-c2nc3ccccc3s2)c1)c1cc(-n2cnnc2)ccc1Cl	-8.27*	i	i	i	i
O=C(N/N=C/c1sc2ccccc2c1O)c1cccc2ccccc12	i	i	i	i	-4.83*
O=C1NN(c2ccc(F)cc2)C(=O)/C1=C\c1cnn(-c2ccccc2)c1	i	i	i	i	i
N#CCc1nn(-c2ccc(F)cc2)c(N)c1C#N	i	i	i	i	i
O=C(NNC(=S)NC(=O)c1ccccc1Cl)c1cccc([N+](=O)[O-])c1	i	i	103*	i	i
COc1cc(CNn2cn[nH]c2=S)cc(Cl)c1OCc1ccccc1	i	i	i	i	i
Clc1ccc2c(c1)CCc1cccnc1C2=C1CCNCC1	-7.15*	i	i	i	i
O=C1C(=Cc2cccs2)C(=O)c2ccccc21	i	i	31.7*	i	i
COc1cc2ccccc2cc1C(=O)Nc1sc2c(c1C(N)=O)CCN(C(C)C)C2	-7.49*	i	i	i	i
COCCCN=C1NN=C(c2cc(C)n(Cc3ccco3)c2C)CS1	i	i	i	10.5*	i
COc1ccc(-n2c(NC(=O)c3ccco3)c(C#N)c3nc4ccccc4nc32)cc1	i	i	i	7.11*	i
S=C1N(c2ccccc2)C(c2ccc(Cl)cc2)N2CCCN12 (centres undefined)	-7.24*	i	i	i	i
CCOC(=O)CSc1nc2cc3c(cc2cc1C#N)OCO3	/	/	i	i	i
CCOc1ccc(C2CC(=O)NC2=O)cc1 (centres undefined)	i	i	i	i	i
CCn1c(Cl)c(C=O)s/c1=N\S(=O)(=O)c1ccccc1	i	i	30.9*	i	i
C#CCSc1nnc(-c2ccc(O)cc2)o1	i	i	i	i	-7.58*
CCN(CC)CCOC(c1ccccc1)c1ccc(C)cc1 (centres undefined)	i	i	i	i	i
O=C(CSc1nnc(NC(=O)c2ccccc2Cl)s1)Nc1ccc2c(c1)oc1ccccc12	i	i	i	i	-4.59*
COc1cc(Cl)cc2c1Sc1ccccc1/C2=C/CCN(C)C	-7.08*	i	i	i	i
CCS(=O)(=O)C1=NN2C(=N)/C(=C\c3ccc(OC(=O)c4ccco4)c(OC)c3)C(=O)N=C2S1	i	i	i	i	i
Cc1cc(C)nc(SCC(=O)OCC(=O)Nc2ccccc2)n1	i	i	i	i	i
O=C(C[n+]1ccc(C(=O)NCCCO)cc1)c1cccc(Br)c1	i	i	i	i	i
Cc1cn2c(=O)c(C(=O)NCc3ccc4c(c3)OCO4)cnc2s1	i	i	i	i	i
SMILES	RGS4 act	RGS4 inh	MrgX1 agonist	MrgX1 PAM	MrgX1 antag
CCN(C(=O)c1cccc(Br)c1)C1CCS(=O)(=O)C1 (centres undefined)	i	i	i	i	i
Cc1ccc(-c2nc(CSc3nc4ccccc4c(=O)n3C)cs2)cc1	-7.02*	i	i	i	i
Cc1cc(C)c(S(=O)(=O)N2CCN(C(=O)c3ccc4c(c3)OCO4)CC2)c(C)c1	i	i	i	i	i
O=C(COc1ccccc1F)NNC(=O)c1cccc(-n2cccc2)c1	i	i	i	i	-4.99*
Cc1cc(=O)nc2c3ccccc3n(C(C)C(=O)NCCN3CCOCC3)n12 (centres undefined)	i	i	i	i	i
O=C1C2C3C=CC(CO)(O3)C2C(=O)N1c1ccccc1-c1ccccc1 (centres undefined)	/	/	33.8*	i	i
Cc1ccc(-n2c(SCC(=O)NNC(=S)Nc3ccccc3)nc3ccccc3c2=O)cc1	i	i	i	7.43*	i
O=C(CN1CCCCCC1)NC(c1ccccc1)c1ccccc1	i	i	i	i	i
O=C(Nc1ccc(Oc2ccc(NC(=O)Nc3ccc([N+](=O)[O-])cc3)cc2)cc1)Nc1ccc([N+](=O)[O-])cc1	i	i	i	i	i
COc1ccc(N2CCN(C(=O)c3cc(-c4cc(OC)ccc4OC)nc4ccccc34)CC2)cc1	-7.03*	i	i	i	i
Cc1ccc(Cl)cc1NC(=O)CN1C(=O)COc2ccc(S(=O)(=O)N3CCOCC3)cc21	i	i	i	i	i
Cc1cc(N=Cc2c(O)ccc3ccccc23)no1	i	i	i	i	i
CC(Oc1ccc2ccc(=O)oc2c1)C(=O)NC(Cc1c[nH]c2ccc(O)cc12)C(=O)O (centres undefined)	i	i	i	i	i
CC12COC3(C(=O)Nc4ccc([N+](=O)[O-])cc4)CC1CCC32C (centres undefined)	i	i	i	8.37*	i
COc1cc(C=O)ccc1OCCSc1ccc(Cl)cc1	i	i	i	i	-5.38*
S=C(NCCc1ccccc1)Nc1ccc(Br)cc1	i	i	i	i	i
COc1cc(/C=N/NC(N)=O)ccc1OC(=O)c1cccs1	i	i	i	9.49*	i
O=[N+]([O-])c1cncc([N+](=O)[O-])c1Nc1ccccc1Cl	i	i	i	i	i
CCOC(=O)Cn1cc(C(=O)c2ccco2)c2ccccc21	i	i	i	i	i
CCN(CC)C(=O)Cn1cc(C(=O)C(=O)N2CCN(c3ccc(OC)cc3)CC2)c2ccccc21	i	i	i	i	i
CCCc1ncc(CN2CCCC(C(=O)Nc3ccc(-c4cccc(OC)c4)cc3)C2)cn1 (centres undefined)	i	i	i	i	i

Compound activity deposited in PubChem by Johns Hopkins Ion Channel Center.
